# ChEMBL document CHEMBL3259727, “Cathepsin C inhibitors: property optimization and identification of a clinical candidate” (J Med Chem, 2014)
# Active and inactive are the calls of the source. No cut-off for these calls is given here.
# Key:
# Dipeptidyl peptidase 1 [1] = molecular target: T1, Dipeptidyl peptidase 1 (Homo sapiens, UniProt P53634); test: Inhibition of recombinant human cathepsin C using H-Gly-Arg-AMC as substrate preincubated for 30 mins before substrate addition measured after 60 mins by fluorescence assay
# Dipeptidyl peptidase 1 [2] = molecular target: T1, Dipeptidyl peptidase 1; test: Inhibition of cathepsin C in human THP1 cells assessed as inhibition of H-Gly-Phe-AFC cleavage by fluorescence assay; type: cell-based, THP-1
# Summary of the method: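 Cellular CatC activity in human THP1 cells measured as cleavage of fluorogenic substrate H-Gly-Phe-AFC; pIC50 determined.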
# [3] = Intrinsic clearance in human microsomes; type: ADME, Microsome
# Summary of the method: (§1)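 Intrinsic clearance (Clint) determined in human liver microsome and rat hepatocyte preparations.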
# [4] = Intrinsic clearance in rat hepatocytes assessed per million cells; type: ADME, cell-based, Hepatocyte; conditions: read-out: CLH; summary of the method: as §1
# [5] = molecular target: Voltage-gated inwardly rectifying potassium channel KCNH2 (Homo sapiens, UniProt Q12809); test: Inhibition of human ERG by electrophysiology assay
# [6] = Lipophilicity, log D of the compound; type: physicochemical; conditions: octanol/water
# [7] = Dissociation constant, pKa of the compound; type: physicochemical
# Cathepsin K = molecular target: T2, Cathepsin K (Homo sapiens, UniProt P43235); test: (§2) Inhibition of Cathepsin K (unknown origin)
# T2 sequence (P43235 whole entry): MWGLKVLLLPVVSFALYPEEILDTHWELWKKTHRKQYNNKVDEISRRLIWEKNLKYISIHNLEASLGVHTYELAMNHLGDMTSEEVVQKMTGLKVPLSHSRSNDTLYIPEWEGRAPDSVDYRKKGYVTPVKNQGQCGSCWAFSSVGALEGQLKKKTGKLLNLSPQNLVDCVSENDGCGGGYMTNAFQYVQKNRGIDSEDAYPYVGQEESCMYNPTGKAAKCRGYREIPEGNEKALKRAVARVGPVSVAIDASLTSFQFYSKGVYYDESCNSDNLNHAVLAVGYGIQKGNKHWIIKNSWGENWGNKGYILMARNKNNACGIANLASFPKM
# Procathepsin L = Procathepsin L (Homo sapiens, UniProt P07711); test: Inhibition of Cathepsin L (unknown origin)
# Cathepsin S = Cathepsin S (Homo sapiens, UniProt P25774); test: Inhibition of Cathepsin S (unknown origin)
# Cathepsin B = Cathepsin B (Homo sapiens, UniProt P07858); test: Inhibition of Cathepsin B (unknown origin)
# [8] = Induction of phospholipid accumulation in rat hepatoma cells; type: cell-based
# [9] = molecular target: T3, Cathepsin K (Homo sapiens) (UniProt P43235); test: Inhibition of Cathepsin K (unknown origin) at 10 uM
# T3 sequence (whole entry): T2 sequence (P43235 whole entry)
# [10] = Clearance in rat; type: ADME, organism-based; conditions: in vivo
# [11] = Volume of distribution at steady state in rat; type: ADME, organism-based; conditions: in vivo, read-out: Vdss
# [12] = Half life in rat; type: ADME, organism-based; conditions: in vivo
# [13] = Bioavailability in rat; type: ADME, organism-based; conditions: in vivo
# Rattus norvegicus [14] = species: Rattus norvegicus; test: Toxicity in rat assessed as liver hypertrophy; type: organism-based; conditions: in vivo
# Rattus norvegicus [15] = species: Rattus norvegicus; test: Toxicity in rat assessed as liver cholangitis; type: organism-based; conditions: in vivo
# Rattus norvegicus [16] = species: Rattus norvegicus; test: Toxicity in rat assessed as liver vacuolation; type: organism-based; conditions: in vivo
# Rattus norvegicus [17] = species: Rattus norvegicus; test: Toxicity in rat assessed as foci of foaming macrophages in lung; type: organism-based
# [18] = Clearance in mouse; type: ADME, organism-based; conditions: in vivo
# [19] = Volume of distribution at steady state in mouse; type: ADME, organism-based; conditions: in vivo, read-out: Vdss
# [20] = Half life in mouse; type: ADME, organism-based; conditions: in vivo
# [21] = Bioavailability in mouse; type: ADME, organism-based; conditions: in vivo
# [22] = Clearance in dog; type: ADME, organism-based, Canis lupus familiaris; conditions: in vivo
# [23] = Volume of distribution at steady state in dog; type: ADME, organism-based, Canis lupus familiaris; conditions: in vivo, read-out: Vdss
# [24] = Half life in dog; type: ADME, organism-based, Canis lupus familiaris; conditions: in vivo
# [25] = Bioavailability in dog; type: ADME, organism-based, Canis lupus familiaris; conditions: in vivo
# Leukotriene B4 receptor [26] = molecular target: T4, Leukotriene B4 receptor (Homo sapiens, UniProt Q9NPC1+Q15722); test: Binding affinity to leukotriene B4 receptor (unknown origin); type: protein assay
# Leukotriene B4 receptor [27] = molecular target: T4, Leukotriene B4 receptor; test: Binding affinity to leukotriene B4 receptor (unknown origin) at 10 uM; type: protein assay
# Summary of the method: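 Screened at 10 μM in a human LTB4 binding assay within a panel of over 170 assays; percent inhibition reported.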
# [28] = molecular target: T3, Cathepsin K (Homo sapiens); test: as §2
# Plasma [29] = test: Stability in rat plasma; type: ADME, cell-free
# Plasma [30] = test: Stability in human plasma; type: ADME, cell-free
# Hepatocyte [31] = test: Metabolic stability in rat hepatocytes assessed per compound oxidation by LC-MS/MS analysis; type: ADME, cell-based
# Hepatocyte [32] = test: Metabolic stability in human hepatocytes assessed per compound oxidation by LC-MS/MS analysis; type: ADME, cell-based
# Chain of Procathepsin L (P07711 whole entry): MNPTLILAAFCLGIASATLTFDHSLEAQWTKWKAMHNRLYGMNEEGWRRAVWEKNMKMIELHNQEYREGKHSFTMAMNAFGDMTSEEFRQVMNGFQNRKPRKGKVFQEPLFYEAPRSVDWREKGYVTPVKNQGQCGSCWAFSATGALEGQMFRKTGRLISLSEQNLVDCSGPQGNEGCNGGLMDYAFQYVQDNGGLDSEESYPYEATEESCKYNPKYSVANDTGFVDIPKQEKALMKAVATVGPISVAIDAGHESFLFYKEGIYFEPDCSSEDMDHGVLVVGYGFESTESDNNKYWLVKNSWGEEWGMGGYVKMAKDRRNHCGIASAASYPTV
# Chain of Voltage-gated inwardly rectifying potassium channel KCNH2 (Q12809 whole entry): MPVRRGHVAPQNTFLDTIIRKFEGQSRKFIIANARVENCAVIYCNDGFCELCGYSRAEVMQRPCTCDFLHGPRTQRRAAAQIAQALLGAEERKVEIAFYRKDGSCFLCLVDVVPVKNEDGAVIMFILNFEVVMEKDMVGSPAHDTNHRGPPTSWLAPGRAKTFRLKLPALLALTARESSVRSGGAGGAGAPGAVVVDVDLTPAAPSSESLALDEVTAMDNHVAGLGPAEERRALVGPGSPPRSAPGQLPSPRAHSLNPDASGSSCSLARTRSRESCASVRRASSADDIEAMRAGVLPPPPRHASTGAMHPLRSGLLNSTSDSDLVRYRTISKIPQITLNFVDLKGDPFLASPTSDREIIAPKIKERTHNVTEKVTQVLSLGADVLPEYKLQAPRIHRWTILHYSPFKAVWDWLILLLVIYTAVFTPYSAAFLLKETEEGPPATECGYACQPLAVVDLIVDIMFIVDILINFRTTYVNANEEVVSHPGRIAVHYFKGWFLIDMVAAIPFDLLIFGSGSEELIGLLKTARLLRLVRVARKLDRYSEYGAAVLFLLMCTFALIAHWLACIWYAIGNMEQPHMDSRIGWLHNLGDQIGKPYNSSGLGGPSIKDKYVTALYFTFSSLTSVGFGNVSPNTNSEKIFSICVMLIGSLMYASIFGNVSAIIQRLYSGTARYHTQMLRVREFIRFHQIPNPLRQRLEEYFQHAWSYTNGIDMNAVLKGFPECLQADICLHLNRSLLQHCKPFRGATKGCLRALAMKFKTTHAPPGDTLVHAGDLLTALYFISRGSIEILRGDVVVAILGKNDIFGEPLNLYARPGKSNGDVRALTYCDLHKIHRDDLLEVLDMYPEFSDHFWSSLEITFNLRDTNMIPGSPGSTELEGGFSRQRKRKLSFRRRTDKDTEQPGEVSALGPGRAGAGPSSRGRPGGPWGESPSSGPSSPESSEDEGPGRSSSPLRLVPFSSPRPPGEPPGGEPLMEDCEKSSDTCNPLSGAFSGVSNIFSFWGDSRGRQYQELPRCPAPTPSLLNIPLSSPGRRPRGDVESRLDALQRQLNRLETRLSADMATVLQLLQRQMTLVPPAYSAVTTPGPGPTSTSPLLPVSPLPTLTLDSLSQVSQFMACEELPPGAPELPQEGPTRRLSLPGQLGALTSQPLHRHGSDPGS
# Chain of Cathepsin S (P25774 whole entry): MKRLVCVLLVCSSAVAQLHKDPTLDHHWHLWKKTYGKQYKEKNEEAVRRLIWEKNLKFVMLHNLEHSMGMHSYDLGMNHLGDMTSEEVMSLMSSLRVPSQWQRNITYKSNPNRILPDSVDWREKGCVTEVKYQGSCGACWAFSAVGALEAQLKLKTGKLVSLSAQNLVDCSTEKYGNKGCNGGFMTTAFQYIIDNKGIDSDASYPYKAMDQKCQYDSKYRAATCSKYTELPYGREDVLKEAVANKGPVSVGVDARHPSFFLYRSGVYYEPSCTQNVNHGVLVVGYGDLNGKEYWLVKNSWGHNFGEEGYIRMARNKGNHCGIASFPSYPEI
# T1 sequence (P53634 25-134 limits assumed): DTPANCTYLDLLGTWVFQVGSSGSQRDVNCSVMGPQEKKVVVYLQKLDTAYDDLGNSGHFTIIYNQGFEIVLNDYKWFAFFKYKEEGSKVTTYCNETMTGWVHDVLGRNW
# T1 sequence (P53634 231-394 limits assumed): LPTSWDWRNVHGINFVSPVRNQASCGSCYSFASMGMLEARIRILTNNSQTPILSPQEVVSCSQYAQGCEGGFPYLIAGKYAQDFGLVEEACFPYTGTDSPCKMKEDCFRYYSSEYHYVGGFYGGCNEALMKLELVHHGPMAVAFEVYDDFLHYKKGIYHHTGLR
# T1 sequence (P53634 395-463 limits assumed): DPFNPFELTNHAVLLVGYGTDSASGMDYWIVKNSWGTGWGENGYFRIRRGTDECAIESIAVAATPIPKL
# T4 sequence (Q15722 whole entry, looked up): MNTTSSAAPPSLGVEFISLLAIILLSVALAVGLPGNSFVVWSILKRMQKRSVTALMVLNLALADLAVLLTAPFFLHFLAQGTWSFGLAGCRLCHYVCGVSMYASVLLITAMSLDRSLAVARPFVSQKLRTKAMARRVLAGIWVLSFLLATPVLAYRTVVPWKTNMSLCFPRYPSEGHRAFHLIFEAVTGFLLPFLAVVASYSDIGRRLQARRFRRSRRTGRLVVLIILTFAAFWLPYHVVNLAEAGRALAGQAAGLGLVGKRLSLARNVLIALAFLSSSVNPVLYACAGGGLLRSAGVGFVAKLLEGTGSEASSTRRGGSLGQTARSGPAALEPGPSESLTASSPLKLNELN
# T4 sequence (Q9NPC1 whole entry, looked up): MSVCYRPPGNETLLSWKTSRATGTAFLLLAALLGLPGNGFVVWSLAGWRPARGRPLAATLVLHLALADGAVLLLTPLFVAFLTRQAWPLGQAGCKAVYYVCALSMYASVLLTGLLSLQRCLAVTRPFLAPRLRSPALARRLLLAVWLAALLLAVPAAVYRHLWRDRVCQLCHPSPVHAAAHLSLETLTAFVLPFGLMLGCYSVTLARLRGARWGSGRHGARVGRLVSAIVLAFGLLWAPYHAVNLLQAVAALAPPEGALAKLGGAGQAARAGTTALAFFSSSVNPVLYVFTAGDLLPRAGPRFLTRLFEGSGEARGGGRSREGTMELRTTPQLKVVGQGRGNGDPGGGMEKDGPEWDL
IC50 (Dipeptidyl peptidase 1 [1]) [nM],IC50 (Dipeptidyl peptidase 1 [2]) [nM],microsomal CLint [3] [µL/min/mg],hepatocyte CLint [4] [µL/min/1e6 cells],logD [6],pKa [7],IC50 (Cathepsin K) [nM],IC50 (Procathepsin L) [nM],IC50 (Cathepsin S) [nM],IC50 (Cathepsin B) [nM],EC50 [8] [nM],Structure (SMILES),IC50 [5] [nM],further results
,50.1,< 3,41,1.1,6.3,7940,,,,,CN1Cc2ccc(-c3ccc(C[C@@H](C#N)NC(=O)C4(N)CCOCC4)cc3)cc2C1=O,> 33000,inhibition [9]: 50%
,,3.6,2.9,1.9,5.8,> 10000,> 10000,> 10000,> 10000,> 100000,N#Cc1ccc(-c2ccc(C[C@@H](C#N)NC(=O)C3(N)CCOCC3)cc2)cc1,26000,clearance [10]: 9 mL/min/kg; Vd [11]: 1.9 L/kg; half-life [12]: 3.5 h; bioavailability [13]: 92%; Activity (Rattus norvegicus [14]): Non-toxic; Activity (Rattus norvegicus [15]): Non-toxic; Activity (Rattus norvegicus [16]): Non-toxic; Activity (Rattus norvegicus [17]): Non-toxic; clearance [18]: 9 mL/min/kg; Vd [19]: 1.6 L/kg; half-life [20]: 2 h; bioavailability [21]: 95%; clearance [22]: 2 mL/min/kg; Vd [23]: 1.4 L/kg; half-life [24]: 11.6 h; bioavailability [25]: 72%; IC50 (Leukotriene B4 receptor [26]): 2000 nM; inhibition (Leukotriene B4 receptor [27]): 69%
2,31.6,> 150,> 150,2.3,5.4,,,,,,N#C[C@H](Cc1ccc(-c2ccccc2)cc1)NC(=O)C1(N)CCOCC1,> 33000,inhibition [28]: inactive
0.794,7.94,< 3,< 3,0.8,6.3,,,,,,CS(=O)(=O)c1cccc(-c2ccc(C[C@@H](C#N)NC(=O)C3(N)CCOCC3)cc2)c1,> 33000,inhibition [28]: inactive
2.51,3.16,20,15,2.9,7.1,,,,,,N#Cc1ccc(-c2ccc(C[C@@H](C#N)NC(=O)C3(N)CCCCC3)cc2)cc1,9000,

# Second part, the molecule before the results:
Structure (SMILES),IC50 (Dipeptidyl peptidase 1 [1]) [nM],IC50 (Dipeptidyl peptidase 1 [2]) [nM],microsomal CLint [3] [µL/min/mg],hepatocyte CLint [4] [µL/min/1e6 cells],logD [6],pKa [7],IC50 (Cathepsin K) [nM],IC50 (Procathepsin L) [nM],IC50 (Cathepsin S) [nM],IC50 (Cathepsin B) [nM],EC50 [8] [nM],IC50 [5] [nM],further results
N#Cc1ccc(-c2ccc(C[C@@H](C#N)NC(=O)[C@@H]3C[C@@H](O)CCN3)cc2)cc1,5.01,12.6,< 3,4,1.4,7.6,6310,> 10000,> 10000,> 10000,75000,> 33000,
N#Cc1ccc(-c2ccc(C[C@@H](C#N)NC(=O)[C@@H]3CCCCN3)cc2)cc1,39.8,10,< 4,< 3,2.7,8.4,1000,> 10000,> 10000,> 10000,9000,1400,clearance [10]: 16 mL/min/kg; Vd [11]: 5.6 L/kg; half-life [12]: 4.5 h; bioavailability [13]: 75%; Activity (Rattus norvegicus [14]): Toxic; Activity (Rattus norvegicus [15]): Toxic; Activity (Rattus norvegicus [16]): Toxic; Activity (Rattus norvegicus [17]): Toxic
CC[C@H](N)C(=O)N[C@H](C#N)Cc1ccc(-c2ccccc2)cc1,2,63.1,,,,,,,,,,,
CSc1cc(-c2ccc(C[C@@H](C#N)NC(=O)[C@@H]3CCCCN3)cc2)ccc1C#N,3.98,1,7,13,,,398,> 10000,> 10000,> 10000,,2700,
CN1Cc2cc(-c3ccc(C[C@@H](C#N)NC(=O)[C@@H]4C[C@@H](O)CCN4)cc3)ccc2C1=O,3.98,39.8,< 4,< 4,0.5,,7940,> 10000,> 10000,> 10000,> 120000,> 33000,
N#C[C@H](Cc1ccc(-c2ccccc2)cc1)NC(=O)[C@@H]1CCCCN1,,158,,> 150,,,,,,,,,Stability (Plasma [29]): Stable; Stability (Plasma [30]): Stable; Stability (Hepatocyte [31]): Unstable; Stability (Hepatocyte [32]): Unstable
CN1Cc2cc(-c3ccc(C[C@@H](C#N)NC(=O)[C@@H]4CCCCN4)cc3)ccc2C1=O,25.1,7.94,< 3,5,1,7.1,251,> 10000,> 10000,> 10000,,,
